From PubChem
Shown are actives, neighbours in structure and some others; about 5.1% of the full set was active somewhere.
STAT3 act: IL-6 driven STAT3 reporter potentiators, primary screen, U3A cells, luciferase, luminescence, MLSCN library; IL-6 STAT3-luciferase reporter; 100% = signal with IL-6 EC80 alone; activation (% of control), % at 5.6 µM; hit rate 0.91% among 190,000; AID 871, 2007;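 active means activation above the screen-wide mean of compound activation plus 3 SD, cut at about 130% in these data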;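 further: 0% = background luminescence of wells with medium and substrate only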
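Material: STAT1-lacking human U3A cells, STAT3 luciferase reporter | Benchmarks: IL-6-only wells as 100% reference | Probe or stimulus: IL-6 (33 ng/mL) | Timing: Compound 1 h, then IL-6 6 h at 37 °C | Detection: Luminescence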
STAT1 inh: STAT1 signaling inhibitors, primary screen, cell-based, HTS, luciferase reporter. NIH 3T3 STAT1-luciferase reporter, IFN-gamma, luminescence. inhibition, % at 5.5 µM. hit rate 0.35% among 200,000;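 active means inhibition above a set limit, the mean inhibition across all tested compounds plus 3 SD, cut at about 34% in these data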;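 further: 0% = IFN-gamma with DMSO and 100% = IFN-gamma with 300 µM nifuroxazide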
APP 5'UTR act: activators of APP 5'UTR luciferase reporter, primary screen, SH-SY5Y cells; SH-SY5Y APP 5'UTR luciferase reporter, luminescence; zero percent = DMSO vehicle wells; activation, % at 2 µM; hit rate 1% among 190,000;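 active means activation above a set limit, based on mean plus 3 SD of controls, cut at about 140% in these data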
STAT3 inh: IL-6 driven STAT3 reporter inhibitors, primary screen, U3A cells, luciferase, luminescence, MLSCN library | IL-6 STAT3-luciferase reporter; host cell line lacks STAT1 | inhibition, % at 5.5 µM | hit rate 0.89% among 190,000 | AID 862, 2007;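 active means inhibition above the mean inhibition across all screened compounds plus 3 SD, cut at about 44% in these data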;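 further: 0% = DMSO only wells and 100% = 100 µM nifuroxazide control wells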
STAT1 act: STAT1 signaling activators, primary screen, cell-based, HTS, luciferase reporter; NIH 3T3 STAT1-luciferase reporter, IFN-gamma, luminescence; 100% = IFN-gamma alone, no compound; activation (% of control), % at 5.5 µM; hit rate 2.6% among 200,000;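 active means activation above the screen-wide mean activation plus 3 SD, cut at about 130% in these data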;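 further: raw ratio to IFN-gamma control signal so 100% means no change and 0% no light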
NF-kB expr up: activators of NF-kB expression in neurons, primary screen, cell-based, HTS | human neuronal cells, NF-kB reporter expression; active compounds read high | fold change at 12.5 µM | hit rate 1.6% among 190,000 | AID 1239, 2008; in the data active means fold change above about 3.3
Starred values were filed as active, the others as inactive; . = not tested or not shown.

SMILES	STAT3 act	STAT1 inh	APP 5'UTR act	STAT3 inh	STAT1 act	NF-kB expr up
CCCNC(=O)Cn1c(=O)cnc2ccccc21	93.9	0.9	11.8	3.2	99.2	0.99
CCOC(=O)C1CCCN(C(=S)Nc2cc(C)cc(C)c2)C1 (stereo unspecified)	97.0	4.9	3.3	3.9	95.5	1.04
O=C(Nc1ccc2c(c1)OCO2)c1ccc(Cl)nc1	115.1	-10.7	18.4	-11.4	109.8	1.84
O=C(/C=C\c1ccco1)c1ccc(NC(=O)c2ccco2)cc1	106.0	-29.6	132.5	-2.3	125.6	2.31
Cc1ccc(CC2CC(=O)N(c3nc4ccccc4s3)C2=O)cc1 (stereo unspecified)	96.9	-7.0	14.6	10.5	104.6	1.18
CCn1c2ccccc2c2cc(Nc3cc(C)nc4ncnn34)ccc21	135.6*	-2.3	-95.9	-43.4	103.0	4.36*
CCOc1ccc(CCNC(=O)C(CCC(N)=O)NC(=O)OCc2ccccc2)cc1OCC (stereo unspecified)	83.9	-0.1	9.7	26.1	100.3	0.93
CCC(=O)Nc1cccc(C(=O)/C=C/c2ccc(F)cc2)c1	99.7	-2.1	21.7	9.5	102.2	3.84*
Cc1ccsc1-c1nc(CN2C[C@@H](C)O[C@@H](C)C2)c(C)o1	98.6	5.4	-4.2	6.9	93.7	1.16
Cc1ccc(N(c2ncnc(N)c2[N+](=O)[O-])C2CCCCC2)cc1	93.3	-1.6	-18.3	18.9	101.5	0.86
NNc1nc2c(F)cccc2s1	152.1*	-51.4	141.6*	-55.5	146.4*	1.18
CCN(CC)c1ccc(/C=N/NC(=O)c2cnccn2)cc1	111.8	-36.5	-73.7	-0.2	132.5*	2.6
O=C(/C(=C/c1ccc(Cl)cc1)c1nc2ccccc2[nH]1)c1cccs1	96.5	14.9	38.8	2.7	86.3	0.57
CCOC(=O)N1CCN(c2nc3ccccc3nc2C(C#N)S(=O)(=O)c2ccc(C)cc2)CC1 (stereo unspecified)	98.4	0.9	3.0	2.7	99.2	0.71
COc1ccc(/C=C/c2nc(-c3ccccc3O)n[nH]2)cc1	98.7	12.7	170.4*	-1.0	88.7	7.63*
COc1ccc(C(=O)Cc2ccc3c(c2)OCO3)c(O)c1	110.5	-50.0	129.1	-14.7	147.1*	2.52
COc1ccc(C(=O)Nc2nc3c(s2)CCCC3)cc1S(=O)(=O)N1CCCc2ccccc21	105.8	2.4	-14.1	-9.5	97.8	0.7
C/C(=N\OC(=O)c1ccc(Cl)cc1)c1sc(-c2ccccc2)nc1C	95.6	-13.4	-1.1	6.0	112.1	4.43*
CCOC(=O)c1c(C)[nH]c(N=Nc2cccc(C)c2)c1C	106.1	-40.8	158.1*	-2.6	137.7*	3.43*
COc1ccc(-c2cc(-c3ccccc3O)[nH]n2)cc1	86.2	-6.2	191.9*	19.0	105.6	7.07*
Clc1ccc(/C(Cc2nc3ccccc3[nH]2)=N\Nc2ccccc2)cc1	99.6	-42.7	77.9	6.0	136.0*	2.64
CN(CCCC1CCCC1)C(=O)CCc1nnc(-c2ccccc2)o1	109.1	-51.4	89.7	-4.4	147.8*	3.28
CCn1nc([N+](=O)[O-])c2c(-c3nc4ccccc4o3)c(N)n(CCCOC)c2c1=O	91.0	-1.1	5.0	12.4	99.9	1.39
O=C(Nc1nc2ccccc2[nH]1)C1CCCC1	107.1	-43.9	88.6	-3.7	136.3*	0.93
CSc1nc(C(=O)N2CCCC(C(=O)c3ccc(Cl)cc3)C2)cs1 (stereo unspecified)	103.5	5.2	8.7	-1.7	93.5	1
SMILES	STAT3 act	STAT1 inh	APP 5'UTR act	STAT3 inh	STAT1 act	NF-kB expr up
O=C(COc1cccc2ccccc12)N/N=C/c1ccccc1OCc1ccc(C(=O)O)cc1	85.8	-7.8	2.1	25.9	106.4	1.08
Cc1noc(C)c1COC(=O)CCCc1c[nH]c2ccccc12	133.7*	13.8	-17.0	-32.1	87.7	1.2
C=CCNC(=O)NC(=O)CSc1nnc(C(F)(F)F)n1C	95.9	7.6	5.6	7.1	91.5	1.41
Cc1ccc(CN=c2c([N+](=O)[O-])nn(-c3ccc(Cl)cc3)n2O)cc1	90.6	-45.8	11.0	15.2	140.1*	1.16
O=C(CC1CCCC1)Nc1nc2ccccc2[nH]1	109.2	-48.0	91.3	-6.4	144.0*	2.33
COc1cccc(-c2nnc(-c3ccco3)o2)c1	95.7	-49.9	108.9	9.4	144.1*	2.96
COc1ccc(OC)c(NC(=O)Cn2c(CCC(=O)O)ccc2-c2ccccc2)c1	133.6*	-5.3	-10.5	-36.8	104.8	0.86
Cc1cc(C(=O)OC(C(=O)Nc2ccc(C)c(Cl)c2)c2ccccc2)c(C)o1 (stereo unspecified)	106.9	-4.0	-18.4	-5.9	103.5	0.72
Brc1ccccc1-c1nnc(SCc2nc3ccccc3s2)o1	142.9*	-40.1	81.1	-49.9	135.6*	1.2
C=CCOC(=O)/C(=C\C=C\c1ccccc1)NC(=O)c1ccccc1	101.9	-6.5	-7.0	0.0	105.8	1.24
CCn1c(-c2ccc(N)cc2)nc2ccccc21	106.5	-14.9	-1.3	1.5	113.5	1.08
Cc1ccccc1OCc1nc2ccccc2[nH]1	83.5	-32.6	131.4	24.2	130.5*	4.25*
C(=N\Nc1nc2ccccc2s1)/c1ccco1	100.9	-48.7	202.6*	3.8	143.5*	5.51*
O=c1[nH][nH]cc1C=Nc1cc(Cl)ccc1O	95.7	18.1	-20.6	12.4	82.9	4.15*
Cc1cccc(N=Nc2c(C)[nH]n(C(N)=S)c2=O)c1C	107.7	-33.1	46.9	-2.9	130.6*	1.97
Cc1ccc(NC(=O)C(=O)NCC2CCCO2)cc1C (stereo unspecified)	102.9	-45.1	115.1	0.5	141.6*	2.69
Cc1cc(C)n(-c2ccc(C(=O)OCC(=O)Nc3ccc(Cl)cc3[N+](=O)[O-])cc2)n1	110.2	-0.7	25.5	-9.9	100.6	1.03
CCCC(=O)Oc1ccc(-c2nccc(C(OC)OC)n2)cc1	98.7	-0.1	9.7	3.7	99.6	1.3
Fc1ccc(CO/N=C2\CCCc3nonc32)cc1	100.5	-19.4	12.3	5.1	115.3	1.45
Cc1ccc(Nc2c(-c3ccccn3)nc3cccc(C)n23)cc1	84.6	-12.8	-67.5	20.9	110.3	0.53
Cc1ccc(/C(N)=N/OC(=O)/C=C/c2ccccc2)cc1	92.4	0.1	6.5	11.1	99.9	2.26
COC(=O)CNc1c(-c2ccccn2)nc2ccc(Br)cn12	96.1	-53.6	95.8	4.1	149.5*	1
CCn1c(SC)nnc1-c1c[nH]c2ccccc12	100.5	-0.6	.	8.3	100.6	1.41
CC(C)CNC(=O)/C=C/c1cccs1	101.7	-10.5	-3.0	-2.5	109.6	1.13
